# From ChEMBL document CHEMBL4330067, “Synthesis and mechanistic studies of diketo acids and their bioisosteres as potential antibacterial agents” (Eur J Med Chem, 2019)
# Legend:
# [1] = Inhibition of human methionine aminopeptidase 1B using Met-AMC as substrate by Dixon method
# In short: (§1)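 Purified MetAP at 4 µM in 50 mM HEPES with 150 mM KCl and CoCl2 at 3 molar equivalents of enzyme. pH 7.5 for SpMetAP1a and EfMetAP1a, pH 8.0 for HsMetAP1b. Substrate L-Met-AMC at 50, 100 and 150 µM. Compounds (10 mM DMSO stocks) tested over 1 to 120 µM for % inhibition; Ki by Dixon method.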
# Enterococcus faecalis [2] = experiment: Inhibition of Enterococcus faecalis methionine aminopeptidase 1A at 100 uM using Met-AMC as substrate relative to control; in short: as §1
# Streptococcus pneumoniae [3] = experiment: Inhibition of Streptococcus pneumoniae methionine aminopeptidase 1A at 100 uM using Met-AMC as substrate relative to control; in short: as §1
# [4] = system: Mycobacterium tuberculosis; experiment: Inhibition of Mycobacterium tuberculosis methionine aminopeptidase 1C at 100 uM using Met-AMC as substrate relative to control
# In short: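 Purified MtMetAP1c (4 µM) in 50 mM Hepes pH 7.5 with 150 mM KCl and CoCl2 at three molar equivalents of enzyme. Substrate was L-Met-AMC at 50, 100 or 150 µM. Compounds came from 10 mM DMSO stocks. Percent inhibition was taken against the uninhibited control.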
# Homo sapiens = species: Homo sapiens; experiment: Inhibition of human methionine aminopeptidase 1B at 100 uM using Met-AMC as substrate relative to control; in short: as §1
# Escherichia coli = experiment: Antibacterial activity against Escherichia coli ATCC 25922 after 24 hrs by broth dilution assay; type: functional; conditions: ATCC 25922, 24 h
# In short: (§2)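 Broth dilution per NCCLS in nutrient broth, serial dilutions 1000 to 7.8 µg/mL, DMSO below 4% final. Inoculum approx. 2.5×10⁶ cells/mL, 37 °C with shaking at 150 rpm for 24 h. MIC taken as the lowest concentration with no visible growth. Ciprofloxacin served as positive control.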
# Enterococcus faecalis [5] = experiment: Antibacterial activity against Enterococcus faecalis MTCC 439 after 24 hrs by broth dilution assay; type: functional; conditions: MTCC 439, 24 h; in short: as §2
# [6] = Inhibition of Streptococcus pneumoniae methionine aminopeptidase 1A using Met-AMC as substrate by Dixon method; in short: as §1
# Pseudomonas aeruginosa = experiment: Antibacterial activity against Pseudomonas aeruginosa MTCC 2453 after 24 hrs by broth dilution assay; type: functional; conditions: MTCC 2453, 24 h; in short: as §2
# [7] = Inhibition of Mycobacterium tuberculosis methionine aminopeptidase 1C using Met-AMC as substrate by Dixon method
# Salmonella typhimurium = experiment: Antibacterial activity against Salmonella typhimurium MTCC 3224 after 24 hrs by broth dilution assay; type: functional, Salmonella enterica subsp. enterica serovar Typhimurium; conditions: Salmonella enterica, MTCC 3224, 24 h; in short: as §2
# Streptococcus pneumoniae [8] = experiment: Antibacterial activity against Streptococcus pneumoniae MTCC 655 after 24 hrs by broth dilution assay; type: functional; conditions: MTCC 655, 24 h; in short: as §2
# Klebsiella pneumoniae = experiment: Antibacterial activity against Klebsiella pneumoniae ATCC 700603 after 24 hrs by broth dilution assay; type: functional; conditions: Klebsiella pneumoniae, 700603, 24 h; in short: as §2
# [9] = Inhibition of Enterococcus faecalis methionine aminopeptidase 1A using Met-AMC as substrate by Dixon method; in short: as §1
SMILES,Ki [1],inhibition (Enterococcus faecalis [2]),inhibition (Streptococcus pneumoniae [3]),inhibition [4],inhibition (Homo sapiens),MIC (Escherichia coli),MIC (Enterococcus faecalis [5]),Ki [6],MIC (Pseudomonas aeruginosa),Ki [7],MIC (Salmonella typhimurium),MIC (Streptococcus pneumoniae [8]),MIC (Klebsiella pneumoniae),Ki [9]
Cc1ccccc1-c1cc(C(=O)N[C@H](C)C(=O)O)on1,86.9 µM,43.4%,44.6%,40.9%,50.2%,–,–,–,–,–,–,–,–,–
CCOC(=O)/C(O)=C/C(=O)c1ccccc1C,74.3 µM,43.5%,50.3%,55.8%,61.4%,250 µg/mL,250 µg/mL,98.5 µM,1000 µg/mL,36.7 µM,1000 µg/mL,250 µg/mL,1000 µg/mL,–
COC(=O)[C@@H](C)NC(=O)/C(O)=C/C(=O)c1ccccc1C,113 µM,59.6%,57%,67.1%,51.9%,1000 µg/mL,500 µg/mL,51.9 µM,1000 µg/mL,32.6 µM,1000 µg/mL,125 µg/mL,1000 µg/mL,60.4 µM
COC(=O)[C@@H](C)NC(=O)c1cc(-c2ccccc2C)no1,137 µM,24.9%,37%,45.9%,51.1%,–,–,–,–,–,–,–,–,–
CCOC(=O)/C(O)=C/C(=O)c1oc2ccc(Br)cc2c1C,19.8 µM,93.3%,73%,91.6%,86%,250 µg/mL,250 µg/mL,68.2 µM,1000 µg/mL,18.2 µM,1000 µg/mL,250 µg/mL,500 µg/mL,10.8 µM
Cc1c(-c2cc(C(=O)O)on2)oc2ccc(Br)cc12,–,40.3%,43.2%,39.1%,47.3%,–,–,–,–,–,–,–,–,–
C[C@@H](NC(=O)c1cc(-c2ccc(Cl)cc2)no1)C(=O)O,–,23.6%,43.7%,51.7%,47.2%,–,–,–,–,94.6 µM,–,–,–,–
O=C(O)c1cc(-c2ccc(Cl)cc2)no1,–,20%,39.7%,58.2%,43.9%,–,–,–,–,71.8 µM,–,–,–,–
COC(=O)[C@@H](C)NC(=O)c1cc(-c2ccc(Cl)cc2)no1,–,15.4%,43.8%,53.2%,43.1%,–,–,–,–,134 µM,–,–,–,–
CCOC(=O)c1cc(-c2oc3ccc(Br)cc3c2C)no1,–,21.1%,40.6%,41.3%,43.6%,–,–,–,–,–,–,–,–,–
